{
  "source": "paper PMC5573908",
  "about": "(Diabetes, Obesity & Metabolism, 2017)",
  "key": {"[1]": {"experiment": "Multiple-dose pharmacokinetics of semaglutide", "format": "in vivo, human", "procedure,_shortened": "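Test compound (1.34 mg/mL) was given s.c. once weekly at 0.25 mg for 4 weeks, 0.5 mg for 4 weeks, then 1.0 mg for 4 weeks. Steady-state trough concentrations were taken after 4, 8 and 12 weeks. After a further clinic 1.0 mg dose, steady-state parameters were derived from 0–168 h concentration-time curves.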"}, "subjects with obesity": {"test_system": "subjects with obesity", "experiment": "Safety and tolerability", "format": "in vivo, human", "procedure,_shortened": "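Safety was followed through both 12-week periods of randomised crossover s.c. weekly dosing (0.25, 0.5, then 1.0 mg, 4 weeks each) versus matching placebo. Assessments were adverse events, hypoglycaemic events and blood pressure.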"}, "[2]": {"settings": "12 weeks, once-weekly s.c. escalated to 1.0 mg"}},
  "data": [
    {"smiles": "CC[C@H](C)[C@H](NC(=O)[C@H](Cc1ccccc1)NC(=O)[C@H](CCC(=O)O)NC(=O)[C@H](CCCCNC(=O)COCCOCCNC(=O)COCCOCCNC(=O)CC[C@H](NC(=O)CCCCCCCCCCCCCCCCC(=O)O)C(=O)O)NC(=O)[C@H](C)NC(=O)[C@H](C)NC(=O)[C@H](CCC(N)=O)NC(=O)CNC(=O)[C@H](CCC(=O)O)NC(=O)[C@H](CC(C)C)NC(=O)[C@H](Cc1ccc(O)cc1)NC(=O)[C@H](CO)NC(=O)[C@H](CO)NC(=O)[C@@H](NC(=O)[C@H](CC(=O)O)NC(=O)[C@H](CO)NC(=O)[C@@H](NC(=O)[C@H](Cc1ccccc1)NC(=O)[C@@H](NC(=O)CNC(=O)[C@H](CCC(=O)O)NC(=O)C(C)(C)NC(=O)[C@@H](N)Cc1cnc[nH]1)[C@@H](C)O)[C@@H](C)O)C(C)C)C(=O)N[C@@H](C)C(=O)N[C@@H](Cc1c[nH]c2ccccc12)C(=O)N[C@@H](CC(C)C)C(=O)N[C@H](C(=O)N[C@@H](CCCNC(=N)N)C(=O)NCC(=O)N[C@@H](CCCNC(=N)N)C(=O)NCC(=O)O)C(C)C", "note": "[semaglutide]", "values": [
      {"measurement": "Mean trough value (CV)", "setting": "[1]; 0.25 mg s.c. once-weekly, after 4 weeks of treatment", "result": "4.64 (32.5) nmol/L"},
      {"measurement": "Mean trough value (CV)", "setting": "[1]; 0.5 mg s.c. once-weekly, after 8 weeks of treatment", "result": "10.25 (23.3) nmol/L"},
      {"measurement": "Mean trough value (CV)", "setting": "[1]; 1.0 mg s.c. once-weekly, after 12 weeks of treatment", "result": "19.73 (21.9) nmol/L"},
      {"measurement": "Severe or blood glucose-confirmed symptomatic hypoglycaemic events", "setting": "subjects with obesity; 12 weeks", "result": "No severe or blood glucose‐confirmed symptomatic hypoglycaemic events were reported"},
      {"measurement": "Serious AEs", "setting": "subjects with obesity; [2]", "result": "no serious AEs were reported"},
      {"measurement": "Severity of AEs", "setting": "subjects with obesity; [2]", "result": "mild or moderate"},
      {"measurement": "Observed mean changes from baseline in systolic and diastolic blood pressure", "setting": "subjects with obesity; week 12, either treatment", "result": "≤ 2", "unit": "mm Hg"}
    ]}
  ]
}
